Measurements from ChEMBL document CHEMBL4033712, “Synthesis and biological evaluation of new C-12(α/β)-(N-) sulfamoyl-phenylamino-14-deoxy-andrographolide derivatives as potent anti-cancer agents” (Bioorg Med Chem Lett, 2017).

Assays:
Type in all cases: functional
[1] = tested on: HCT-15; assay: Anticancer activity against human HCT15 cells assessed as cell growth at 10 uM after 48 hrs by sulforhodamine B assay relative to control; conditions: HCT-15, 48 h, read-out: Activity
Summary of the method: (§1)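 Single-dose NCI-60 panel screen: compound added at 10 µM and the culture incubated 48 h. The end point was read by protein staining with sulforhodamine B. The value is percent growth of treated cells relative to untreated control cells, reported as a mean graph across the panel.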

[2] = tested on: SNB-75; assay: Anticancer activity against human SNB75 cells assessed as cell growth at 10 uM after 48 hrs by sulforhodamine B assay relative to control; conditions: SNB-75, 48 h, read-out: Activity
Summary of the method: (§2)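 NCI-60 single-dose screen: compound added at 10 µM, cultures incubated 48 h. End point by sulforhodamine B protein-binding dye. Value reported as percent growth of treated cells relative to untreated control cells.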

[3] = tested on: LOX IMVI; assay: Anticancer activity against human LOXIMVI cells assessed as cell growth at 10 uM after 48 hrs by sulforhodamine B assay relative to control; conditions: read-out: Activity; summary of the method: as §1
[4] = tested on: MCF7; assay: Anticancer activity against human MCF7 cells assessed as cell growth at 10 uM after 48 hrs by sulforhodamine B assay relative to control; conditions: MCF7, 48 h, read-out: Activity; summary of the method: as §1
[5] = tested on: MDA-MB-435; assay: Anticancer activity against human MDA-MB-435 cells assessed as cell growth at 10 uM after 48 hrs by sulforhodamine B assay relative to control; conditions: MDA-MB-435, 48 h, read-out: Activity; summary of the method: as §1
[6] = tested on: A498; assay: Anticancer activity against human A498 cells assessed as cell growth at 10 uM after 48 hrs by sulforhodamine B assay relative to control; conditions: A498, 48 h, read-out: Activity; summary of the method: as §1
[7] = tested on: HCC 2998; assay: Anticancer activity against human HCC2998 cells assessed as cell growth at 10 uM after 48 hrs by sulforhodamine B assay relative to control; conditions: HCC 2998, 48 h, read-out: Activity; summary of the method: as §1
[8] = tested on: MOLT-4; assay: Anticancer activity against human MOLT4 cells assessed as cell growth at 10 uM after 48 hrs by sulforhodamine B assay relative to control; conditions: MOLT-4, 48 h, read-out: Activity; summary of the method: as §1
[9] = tested on: SR; assay: Anticancer activity against human SR cells assessed as cell growth at 10 uM after 48 hrs by sulforhodamine B assay relative to control; conditions: read-out: Activity; summary of the method: as §2
[10] = tested on: COLO 205; assay: Anticancer activity against human COLO205 cells assessed as cell growth at 10 uM after 48 hrs by sulforhodamine B assay relative to control; conditions: COLO 205, 48 h, read-out: Activity; summary of the method: as §1
[11] = tested on: SK-MEL-5; assay: Anticancer activity against human SK-MEL-5 cells assessed as cell growth at 10 uM after 48 hrs by sulforhodamine B assay relative to control; conditions: SK-MEL-5, 48 h, read-out: Activity; summary of the method: as §1
[12] = tested on: K562; assay: Anticancer activity against human K562 cells assessed as cell growth at 10 uM after 48 hrs by sulforhodamine B assay relative to control; conditions: K562, 48 h, read-out: Activity; summary of the method: as §1
[13] = tested on: HOP-92; assay: Growth inhibition of human HOP92 cells incubated for 48 hrs by sulforhodamine B assay; conditions: HOP-92, 48 h; for CC50: read-out: LC50 (the source's name)
Summary of the method: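 NCI-60 five-dose screen at 0.01, 0.1, 1, 10 and 100 µM, 48 h incubation, sulforhodamine B end point. GI50 (50% decrease in net growth), TGI (total growth inhibition) and LC50 (net 50% loss of initial cells) taken from log concentration versus % growth inhibition curves.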

[14] = tested on: OVCAR-5; assay: Anticancer activity against human OVCAR5 cells assessed as cell growth at 10 uM after 48 hrs by sulforhodamine B assay relative to control; conditions: OVCAR-5, 48 h, read-out: Activity; summary of the method: as §1
[15] = tested on: NCI-H226; assay: Anticancer activity against human NCI-H226 cells assessed as cell growth at 10 uM after 48 hrs by sulforhodamine B assay relative to control; conditions: NCI-H226, 48 h, read-out: Activity; summary of the method: as §1
[16] = tested on: HCT-116; assay: Anticancer activity against human HCT116 cells assessed as cell growth at 10 uM after 48 hrs by sulforhodamine B assay relative to control; conditions: HCT-116, 48 h, read-out: Activity; summary of the method: as §1
[17] = tested on: KM12; assay: Anticancer activity against human KM12 cells assessed as cell growth at 10 uM after 48 hrs by sulforhodamine B assay relative to control; conditions: KM12, 48 h, read-out: Activity; summary of the method: as §1
[18] = tested on: U-251; assay: Anticancer activity against human U251 cells assessed as cell growth at 10 uM after 48 hrs by sulforhodamine B assay relative to control; conditions: U-251, 48 h, read-out: Activity; summary of the method: as §2
[19] = tested on: MDA-MB-231; assay: Anticancer activity against human MDA-MB-231 cells assessed as cell growth at 10 uM after 48 hrs by sulforhodamine B assay relative to control; conditions: MDA-MB-231, 48 h, read-out: Activity; summary of the method: as §1
[20] = tested on: Malme-3M; assay: Anticancer activity against human MALME-3M cells assessed as cell growth at 10 uM after 48 hrs by sulforhodamine B assay relative to control; conditions: read-out: Activity; summary of the method: as §1
[21] = tested on: EKVX; assay: Anticancer activity against human EKVX cells assessed as cell growth at 10 uM after 48 hrs by sulforhodamine B assay relative to control; conditions: read-out: Activity; summary of the method: as §1
[22] = tested on: HOP-62; assay: Anticancer activity against human HOP62 cells assessed as cell growth at 10 uM after 48 hrs by sulforhodamine B assay relative to control; conditions: HOP-62, 48 h, read-out: Activity; summary of the method: as §1
[23] = tested on: RXF 393; assay: Anticancer activity against human RXF393 cells assessed as cell growth at 10 uM after 48 hrs by sulforhodamine B assay relative to control; conditions: RXF 393, 48 h, read-out: Activity; summary of the method: as §1
[24] = tested on: SK-OV-3; assay: Anticancer activity against human SKOV3 cells assessed as cell growth at 10 uM after 48 hrs by sulforhodamine B assay relative to control; conditions: SK-OV-3, 48 h, read-out: Activity; summary of the method: as §1
[25] = tested on: SK-MEL-28; assay: Anticancer activity against human SK-MEL-28 cells assessed as cell growth at 10 uM after 48 hrs by sulforhodamine B assay relative to control; conditions: SK-MEL-28, 48 h, read-out: Activity; summary of the method: as §1
[26] = tested on: DU-145; assay: Anticancer activity against human DU145 cells assessed as cell growth at 10 uM after 48 hrs by sulforhodamine B assay relative to control; conditions: DU-145, 48 h, read-out: Activity; summary of the method: as §1
[27] = tested on: PC-3; assay: Anticancer activity against human PC3 cells assessed as cell growth at 10 uM after 48 hrs by sulforhodamine B assay relative to control; conditions: PC-3, 48 h, read-out: Activity; summary of the method: as §1
[28] = tested on: UACC-62; assay: Growth inhibition of human UACC62 cells incubated for 48 hrs by sulforhodamine B assay; conditions: UACC-62, 48 h; for CC50: read-out: LC50 (the source's name)
Summary of the method: (§3)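 NCI 60 human tumour cell line panel, five-dose study at 0.01, 0.1, 1, 10 and 100 µM, 48 h incubation. Sulforhodamine B protein-binding dye end point. GI50 (50% decrease in net cell growth), TGI (total growth inhibition) and LC50 (net 50% loss of initial cells) read from log concentration versus % growth inhibition curves.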

[29] = tested on: UO-31; assay: Growth inhibition of human UO31 cells incubated for 48 hrs by sulforhodamine B assay; conditions: UO-31, 48 h; summary of the method: as §3

SMILES | growth at 10 µM [1] [%] | growth at 10 µM [2] [%] | growth at 10 µM [3] [%] | growth at 10 µM [4] [%] | growth at 10 µM [5] [%] | growth at 10 µM [6] [%] | growth at 10 µM [7] [%] | growth at 10 µM [8] [%] | growth at 10 µM [9] [%] | growth at 10 µM [10] [%] | growth at 10 µM [11] [%] | growth at 10 µM [12] [%] | growth at 10 µM [14] [%] | growth at 10 µM [15] [%] | growth at 10 µM [16] [%] | growth at 10 µM [17] [%] | growth at 10 µM [18] [%] | growth at 10 µM [19] [%] | growth at 10 µM [20] [%] | growth at 10 µM [21] [%] | further results
C=C1CC[C@@H]2[C@](C)(COC(C)=O)[C@H](OC(C)=O)CC[C@@]2(C)[C@H]1CC(Nc1ccc(S(=O)(=O)Nc2ncccn2)cc1)C1=CCOC1=O (stereo partly specified) | -51.4 | 25.6 | -79.8 | -19.6 | -14.8 | 79 | 32 | -8.69 | -4.43 | -12.1 | 24.1 | 4.6 | -1.98 | -16.6 | -55 | -13.2 | -19 | -1.01 | -4.93 | 68.3 | GI50 [13]: 3.1 µM; TGI [13]: 8.85 µM; CC50 [13]: 31.1 µM; growth at 10 µM [22]: 126%; growth at 10 µM [23]: -70%; growth at 10 µM [24]: 84.7%; growth at 10 µM [25]: -17.7%; growth at 10 µM [26]: 14.9%; growth at 10 µM [27]: 15.1%; GI50 [28]: 1.11 µM; TGI [28]: 2.56 µM; CC50 [28]: 5.91 µM; GI50 [29]: 1.51 µM; LC50 (concentration giving net 50% loss of initial cells) [29]: 5.85 µM; TGI [29]: 2.97 µM
C=C1CC[C@@H]2[C@](C)(COC(C)=O)[C@H](OC(C)=O)CC[C@@]2(C)[C@H]1CC(Nc1ccc(S(=O)(=O)Nc2nccs2)cc1)C1=CCOC1=O (stereo partly specified) | -39.2 | 28.3 | -88.3 | -21.3 | -8.31 | 85 | 54.2 | -4.45 | -5.84 | -24.6 | 31.4 | 3.4 | 7.82 | -14 | -30.4 | -0.89 | 4.21 | 5.69 | 0.4 | 73.4 | GI50 [13]: 12.4 µM; TGI [13]: 25.3 µM; CC50 [13]: 52 µM; growth at 10 µM [22]: 120%; growth at 10 µM [23]: -50.6%; growth at 10 µM [24]: 79.9%; growth at 10 µM [25]: -16.3%; growth at 10 µM [26]: 22.3%; growth at 10 µM [27]: 21.8%; GI50 [28]: 1.76 µM; TGI [28]: 4.42 µM; CC50 [28]: 13.5 µM; GI50 [29]: 4.07 µM; LC50 (concentration giving net 50% loss of initial cells) [29]: 41.8 µM; TGI [29]: 16.1 µM
C=C1CC[C@@H]2[C@](C)(COC(C)=O)[C@H](OC(C)=O)CC[C@@]2(C)[C@H]1CC(Nc1ccc(S(=O)(=O)Nc2nc(C)cc(C)n2)cc1)C1=CCOC1=O (stereo partly specified) | 49.2 | 44.6 | -60.6 | 40.3 | 67 | 85.3 | 100 | 24.6 | 22.2 | 77 | 74.2 | 19.1 | 103 | 86.7 | 39.2 | 64.7 | 48.2 | 107 | 96.3 | 74.5 | growth at 10 µM [22]: 103%; growth at 10 µM [23]: 85.1%; growth at 10 µM [24]: 112%; growth at 10 µM [25]: 83.5%; growth at 10 µM [26]: 82.3%; growth at 10 µM [27]: 65.2%
C=C1CC[C@@H]2[C@](C)(COC(C)=O)[C@H](OC(C)=O)CC[C@@]2(C)[C@H]1CC(Nc1ccc(S(=O)(=O)Nc2cc(C)on2)cc1)C1=CCOC1=O (stereo partly specified) | 0.18 | 59.4 | -72.7 | 12.2 | 35 | 98.6 | 68.3 | -7.86 | 1.4 | 29 | 44.1 | 9.67 | 52.2 | 79.5 | -1.13 | 30.5 | 30 | 61.1 | 56.6 | 82 | GI50 [13]: 3.07 µM; TGI [13]: 8 µM; CC50 [13]: 28 µM; growth at 10 µM [22]: 60.2%; growth at 10 µM [23]: 29.8%; growth at 10 µM [24]: 109%; growth at 10 µM [25]: 38.1%; growth at 10 µM [26]: 71.1%; growth at 10 µM [27]: 70.8%; GI50 [28]: 2.13 µM; TGI [28]: 7.06 µM; CC50 [28]: 30.5 µM; GI50 [29]: 1.69 µM; LC50 (concentration giving net 50% loss of initial cells) [29]: 7.33 µM; TGI [29]: 3.52 µM
